Laboratory results: publication PMC8530377 (Journal of medicinal chemistry, 2021)

Legend:
[1] = biological target: hMOR (Gi-1) (Homo sapiens, UniProt P35372); experiment: cell-based; conditions: for Emax: read-out: Gi-1 Emax
[2] = test system: GABAA receptor-mediated IPSCs in VTA neurons; experiment: Whole cell electrophysiology, evoked IPSCs in VTA neurons of acute brain slices; assay type: cell-based, rat; conditions: 10 μM; compared to 5 μM DAMGO and 10 μM morphine
[3] = biological target: hMOR (Gz) (Homo sapiens, UniProt P35372); experiment: cell-based; conditions: read-out: Emax at Gz
Chain of hMOR (Gz) (P35372 whole entry): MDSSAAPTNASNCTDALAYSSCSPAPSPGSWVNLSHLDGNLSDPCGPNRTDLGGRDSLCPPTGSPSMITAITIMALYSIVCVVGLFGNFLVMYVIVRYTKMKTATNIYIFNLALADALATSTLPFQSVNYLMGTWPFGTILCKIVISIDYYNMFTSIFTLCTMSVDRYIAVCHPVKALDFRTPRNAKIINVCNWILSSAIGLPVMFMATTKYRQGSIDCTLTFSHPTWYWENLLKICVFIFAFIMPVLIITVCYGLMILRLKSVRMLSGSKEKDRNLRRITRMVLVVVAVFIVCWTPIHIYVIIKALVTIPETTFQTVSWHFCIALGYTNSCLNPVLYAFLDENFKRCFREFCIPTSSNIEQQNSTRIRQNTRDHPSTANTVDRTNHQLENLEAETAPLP

[4] = biological target: hMOR (human MOR) (Homo sapiens, UniProt P35372); experiment: biochemical; assay type: binding
Chain of hMOR (human MOR) (P35372 whole entry): as above

[5] = biological target: hMOR (β-arrestin1) (Homo sapiens, UniProt P35372); assay type: cell-based
Chain of hMOR (β-arrestin1) (P35372 whole entry): as above

[6] = biological target: murine MOR (Mus musculus, UniProt P42866); experiment: BRET-based Nb33 recruitment assay, mMOR; assay type: cell-based; conditions: for Nb33 recruitment efficacy at murine MOR: HEK293-T cells, compared to DAMGO
Chain of murine MOR (P42866 whole entry): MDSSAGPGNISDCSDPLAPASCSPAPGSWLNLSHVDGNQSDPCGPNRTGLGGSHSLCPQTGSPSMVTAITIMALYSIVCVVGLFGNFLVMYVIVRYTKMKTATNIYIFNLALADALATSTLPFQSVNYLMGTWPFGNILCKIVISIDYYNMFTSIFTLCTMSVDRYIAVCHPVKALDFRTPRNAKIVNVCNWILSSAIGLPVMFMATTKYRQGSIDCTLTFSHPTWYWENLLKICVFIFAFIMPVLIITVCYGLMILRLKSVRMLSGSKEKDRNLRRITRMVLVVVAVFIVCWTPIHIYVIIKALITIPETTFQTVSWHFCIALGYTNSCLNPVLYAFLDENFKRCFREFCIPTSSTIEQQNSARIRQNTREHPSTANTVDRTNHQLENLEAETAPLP

[7] = biological target: hMOR (GoA and GoB) (Homo sapiens, UniProt P35372); experiment: cell-based; conditions: read-out: Emax at GoA and GoB
Chain of hMOR (GoA and GoB) (P35372 whole entry): as the sequence (P35372 whole entry) above

[8] = biological target: hMOR (β-arrestin2) (Homo sapiens, UniProt P35372); experiment: cell-based; conditions: for Emax: read-out: β-arrestin2 recruitment Emax (BRET)
Chain of hMOR (β-arrestin2) (P35372 whole entry): as above

[9] = test system: MOR KO, KOR KO and DOR KO mice; experiment: 55 °C tail withdrawal antinociception in opioid receptor knock-out mice; assay type: in vivo, mouse; conditions: 10 mg/kg, sc, relative to WT
[10] = test system: mice; experiment: Respiratory rate, CLAMS; assay type: in vivo, mouse
[11] = test system: mice; experiment: Locomotor effect, CLAMS; assay type: in vivo, mouse
[12] = test system: DOR; experiment: BRET Gi-1 activation assay at DOR; assay type: cell-based
In short: (§1)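 Cells were plated in 6-well dishes (700,000–800,000 cells/well) or 10 cm dishes and transfected 2–4 h later with receptor:Gα-RLuc8:Gβ:Gγ-GFP2 at 1:1:1:1. The next day they were replated on poly-D-lysine 96-well plates (30,000–50,000 cells/well). One day later, in HBSS + 20 mM HEPES pH 7.4 with coelenterazine 400a, cells equilibrated 5 min, then drug 5 min. BRET2 ratio was GFP2 (510 nm)/RLuc8 (395 nm), sixth of six serial reads.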

[13] = test system: C57BL/6J mice; conditions: mouse, in vivo
[14] = biological target: hMOR (Homo sapiens, UniProt P35372); experiment: cell-based
Chain of hMOR (P35372 whole entry): as above

[15] = test system: KOR; experiment: BRET Gi-1 activation assay at KOR; assay type: cell-based
In short: as §1

[16] = test system: MOR; conditions: cited from earlier work
[17] = test system: C57BL/6J mice; conditions: sc; cited from earlier work
[18] = 45 mg/kg, sc (15-fold antinociceptive ED50)

Chain of hMOR (Gi-1) (P35372 whole entry): as above

Structure (SMILES): CC[C@@H]1CN2CC[C@@]3(O)C(=Nc4cccc(-c5ccccc5)c43)[C@@H]2C[C@@H]1/C(=C\OC)C(=O)OC [Compound 4, Methyl(E)-2-((2S,3S,7aS,12bS)-3-ethyl-7a-hydroxy-8-phenyl-1,2,3,4,6,7,7a,12b-octahydroindolo[2,3-a]quinolizin-2-yl)-3-methoxyacrylate]
- Emax [1]: 60 to 70%
- mean inhibition of evoked IPSCs [2]: smaller
- Emax [3]: 79 to 86%
- Ki [4]: 15 to 17 nM
- β-arrestin1 recruitment (BRET), words [5]: failed to show recruitment
- Nb33 recruitment efficacy at murine MOR [6]: 15–18%
- Emax [7]: 63 to 75%
- β-arrestin2 recruitment (BRET), words [8]: not measurable
- Emax [8]: < 10%

Structure (SMILES): CC[C@@H]1CN2CC[C@@]3(O)C(=Nc4cccc(C)c43)[C@@H]2C[C@@H]1/C(=C\OC)C(=O)OC [Compound 5, Methyl(E)-2-((2S,3S,7aS,12bS)-3-ethyl-7a-hydroxy-8-methyl-1,2,3,4,6,7,7a,12b-octahydroindolo[2,3-a]quinolizin-2-yl)-3-methoxyacrylate]
- Emax [1]: 60 to 70%
- mean inhibition of evoked IPSCs [2]: smaller
- Emax [3]: 79 to 86%
- Ki [4]: 15 to 17 nM
- β-arrestin1 recruitment (BRET), words [5]: failed to show recruitment
- Nb33 recruitment efficacy at murine MOR [6]: 15–18%
- Emax [7]: 63 to 75%
- β-arrestin2 recruitment (BRET), words [8]: not measurable
- Emax [8]: < 10%

Structure (SMILES): CC[C@@H]1CN2CC[C@@]3(O)C(=Nc4cccc(-c5ccoc5)c43)[C@@H]2C[C@@H]1/C(=C\OC)C(=O)OC [Compound 6 (SC13), Methyl(E)-2-((2S,3S,7aS,12bS)-3-ethyl-8-(furan-3-yl)-7a-hydroxy-1,2,3,4,6,7,7a,12b-octahydroindolo[2,3-a]quinolizin-2-yl)-3-methoxyacrylate]
- EC50 [1]: 145 nM
- Emax [1]: 60 to 70%
- antinociception in MOR KO mice [9]: significantly reduced
- antinociception in KOR KO mice ([9]; p = 0.058): remained intact
- antinociception in DOR KO mice ([9]; p = 0.13): remained intact
- mean inhibition of evoked IPSCs [2]: smaller
- respiratory effects (breath rate) [10, 18]: no statistically significant respiratory effects
- locomotor effect [11, 18]: no hyperlocomotion
- Emax [3]: 79 to 86%
- fold lower potency at DOR versus MOR, Gi-1 activation [12]: ~ 100 fold
- place conditioning (CPP/CPA) [13]: no signs of CPP or CPA
- β-arrestin1 recruitment (BRET), words [5]: failed to show recruitment
- EC50 [6]: 12 nM
- Emax [7]: 63 to 75%
- EC50 [14]: 730 nM
- β-arrestin2 recruitment (BRET), words [8]: not measurable
- Emax [8]: < 10%
- fold lower potency at KOR versus MOR, Gi-1 activation [15]: ~ 100 fold

Structure (SMILES): C[C@@H](Cc1ccsc1)NC(=O)NC[C@H](Cc1ccc(O)cc1)N(C)C [PZM21]
- Nb33 recruitment efficacy (literature) [16]: 38%

Structure (SMILES): COc1ccsc1CNCC[C@@]1(c2ccccn2)CCOC2(CCCC2)C1 [TRV130]
- Nb33 recruitment efficacy (literature) [16]: 42%

Structure (SMILES): CN1CC[C@]23c4c5ccc(O)c4O[C@H]2[C@@H](O)C=C[C@H]3[C@H]1C5 [morphine, reference compound]
- respiratory effects (breath rate) ([10]; 30 mg/kg, sc): significant respiratory depression for 60 min
- locomotor effect ([11]; 10 and 30 mg/kg, sc (5-fold and 15-fold ED50)): hyperlocomotion effects
- place conditioning (CPP/CPA) [13]: showed CPP
- antinociception ED50 (95% CI), literature [17]: 2.48 (1.57–3.87) mg/kg
